Experimental data of several laboratories.
Compare with care: the assays were run in different laboratories.
ESR1: Estrogen receptor (ESR1, Homo sapiens, UniProt P03372)
M-phase phosphoprotein 8 chromodomain: M-phase phosphoprotein 8, chromodomain (Homo sapiens, UniProt Q99549)
AChE: AChE (Phlebotomus papatasi, UniProt M1F887)
ADRA2C: Alpha-2C adrenergic receptor (ADRA2C, Homo sapiens, UniProt P18825)

Clc1ccc(-c2ccccc2Cl)cc1  EC50 (ESR1; reporter gene; agonist; luciferase): 20 µM
C[C@H]1CCC[C@H](O)CCCCCc2cc(O)cc(O)c2C(=O)O1  EC50 (ESR1; reporter gene; agonist; luciferase): 0.000134 µM
CCN(CCCC[C@H](NC(=O)[C@H](CC(C)C)NC(=O)[C@H](C)NC(=O)[C@H](Cc1ccco1)NC(=O)c1cccnc1)C(=O)N[C@@H](CO)C(N)=O)C(C)C  IC50 (M-phase phosphoprotein 8 chromodomain; cell-free assay; TR-FRET): 11 µM
CC[n+]1c(-c2ccccc2)c2cc(N)ccc2c2ccc(N)cc21  IC50 (AChE; enzyme activity; inhibitor): 14.1 µM
Oc1ccc(-c2cc(Cl)ccc2Cl)c(Cl)c1  EC50 (ESR1; reporter gene; agonist; luciferase): 0.2 µM
O=c1c2ccccc2[se]n1-c1ccccc1  IC50 (Leucine-rich repeat serine/threonine-protein kinase 2 (LRRK2, Homo sapiens, UniProt Q5S007, G2019S); enzyme activity; inhibitor; radiometric): 1.86 µM
COc1cc2c3cc1Oc1cc(ccc1O)C[C@@H]1c4c(cc(OC)c(O)c4Oc4ccc(cc4)C[C@@H]3N(C)CC2)CC[N+]1(C)C  IC50 (AChE; enzyme activity; inhibitor): 38.9 µM
Oc1ccc(-c2cccc(Cl)c2)cc1Cl  EC50 (ESR1; reporter gene; agonist; luciferase): 8.2 µM
CCN(CCCC[C@H](NC(=O)[C@H](Cc1ccc(OC)c(OC)c1)NC(=O)[C@H](C)NC(=O)[C@H](Cc1ccccc1)NC(=O)c1cccnc1)C(=O)N[C@@H](CO)C(N)=O)C(C)C  IC50 (M-phase phosphoprotein 8 chromodomain; cell-free assay; TR-FRET): 1.9 µM
Cc1cc(O)cc(C)c1C[C@H](N)C(=O)N[C@H](C)C(=O)NCC(=O)N[C@@H](Cc1ccc(Cl)cc1)C(=O)N(C)CCC[C@@]1(c2ccc(F)cc2)OCc2cc(C#N)ccc21  Ki (ADRA2C; ligand displacement; radioligand): 0.24 µM
CCN(CCCC[C@H](NC(=O)[C@H](CC(C)C)NC(=O)[C@H](C)NC(=O)[C@H](Cc1ccccc1)NC(=O)c1ccoc1)C(=O)N[C@@H](CO)C(N)=O)C(C)C  IC50 (M-phase phosphoprotein 8 chromodomain; cell-free assay; TR-FRET): 1.2 µM
C[C@H](N)Cn1ncc2ccc3c(c21)CCCO3  Ki (ADRA2C; ligand displacement; radioligand): 24.8 µM
CCN(CCCC[C@H](NC(=O)[C@H](CC(C)C)NC(=O)[C@H](C)NC(=O)[C@H](Cc1ccccc1)NC(=O)c1ccc(N(C)C)cc1)C(=O)N[C@@H](CO)C(N)=O)C(C)C  IC50 (M-phase phosphoprotein 8 chromodomain; cell-free assay; TR-FRET): 0.38 µM
c1cc[c]([Sn]([c]2ccccc2)[c]2ccccc2)cc1  EC50 (Peroxisome proliferator-activated receptor gamma (Pparg, Mus musculus, UniProt P37238); reporter gene; agonist; luciferase): 0.07 µM
